Results taken from ChEMBL document CHEMBL3259517, “Synthesis and evaluation of phosphorus containing, specific CDK9/CycT1 inhibitors” (J Med Chem, 2014).

Tests used:
CDK9/cyclin T1 = CDK9/cyclin T1 (Homo sapiens, UniProt P50750); experiment: Inhibition of CDK9/CycT1 (unknown origin) using TAMRA-Rbtide and ATP as substrate after 1 hr; assay type: protein-complex assay
[1] = Cytotoxicity against human MT4 cells assessed as cell viability at 2500 nM after 7 days by MTT assay relative to control; assay type: cell-based; details: read-out: Activity
How it was run: (§1)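 MT4 cells (2−3 × 10⁴/well) in RPMI1640 with 10% FCS, penicillin and streptomycin, exposed to compound at 2500 or 1250 nM for 7 days at 37 °C, 5% CO2. MTT added for 4 h, supernatant removed, formazan dissolved in DMSO, absorbance read at 540 nm. Viability expressed relative to untreated cells (100%).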

[2] = Cytotoxicity against human MT4 cells assessed as cell viability at 1250 nM after 7 days by MTT assay relative to control; assay type: cell-based; details: read-out: Activity; how it was run: as §1
[3] = system: Human immunodeficiency virus 1; experiment: Antiviral activity against HIV1 HTLV-3B infected in human MT4 cells assessed as inhibition of virus proliferation by measuring host cell viability at 1250 nM relative to control; assay type: functional
How it was run: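 HIV-1 HTLV-IIIB (3400 TCID50/mL per well; titre set by virus yield assay) infected MT4 cells, 2−3 × 10⁴/well in RPMI1640 with 10% FCS, penicillin and streptomycin, cultured as for the 7-day viability assay (37 °C, 5% CO2). Test compounds were at 1250 nM and AZT control at 25 nM. Read-out was MTT (4 h, DMSO, A540), given relative to infected untreated cells (100%).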

[4] = target: Cyclin-dependent kinase 2/cyclin E1 (Homo sapiens) (UniProt P24864+P24941); experiment: Inhibition of CDK2/CycE (unknown origin) using FAM labeled peptide as substrate at 10 uM by IMAP FAM FP assay; assay type: protein-complex assay
How it was run: (§2)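 Run by contract partners as an IMAP fluorescence polarization assay. […] Enzyme amount was set to give 50% substrate turnover. Compounds were added in DMSO, IMAP binding solution added after the kinase step, then FP read.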

[5] = target: Cyclin-dependent kinase 4/cyclin D1 (Homo sapiens) (UniProt P11802+P24385); experiment: Inhibition of CDK4/CycD1 (unknown origin) using FAM labeled peptide as substrate at 10 uM by IMAP FAM FP assay; assay type: protein-complex assay; how it was run: as §2

Chain of CDK9/cyclin T1 (O60563 whole entry): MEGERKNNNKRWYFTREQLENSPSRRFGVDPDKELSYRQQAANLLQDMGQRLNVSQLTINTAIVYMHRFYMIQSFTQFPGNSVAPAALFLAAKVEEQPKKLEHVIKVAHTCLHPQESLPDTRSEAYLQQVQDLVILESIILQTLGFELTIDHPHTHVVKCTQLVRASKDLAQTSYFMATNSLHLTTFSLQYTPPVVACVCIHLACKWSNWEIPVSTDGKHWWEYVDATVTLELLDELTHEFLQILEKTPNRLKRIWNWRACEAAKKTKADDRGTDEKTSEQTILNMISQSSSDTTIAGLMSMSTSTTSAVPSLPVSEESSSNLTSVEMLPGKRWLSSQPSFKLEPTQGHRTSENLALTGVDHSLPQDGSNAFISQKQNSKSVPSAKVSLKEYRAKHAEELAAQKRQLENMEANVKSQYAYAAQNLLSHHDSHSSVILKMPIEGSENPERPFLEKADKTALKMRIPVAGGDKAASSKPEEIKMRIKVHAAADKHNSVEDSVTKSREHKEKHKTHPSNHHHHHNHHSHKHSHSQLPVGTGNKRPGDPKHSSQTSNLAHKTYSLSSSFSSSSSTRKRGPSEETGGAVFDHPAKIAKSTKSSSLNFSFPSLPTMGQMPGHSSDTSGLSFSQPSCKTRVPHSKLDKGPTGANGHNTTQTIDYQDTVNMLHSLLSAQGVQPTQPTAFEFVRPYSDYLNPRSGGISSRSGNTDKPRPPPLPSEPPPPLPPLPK
Chain of CDK9/cyclin T1 (P50750 whole entry): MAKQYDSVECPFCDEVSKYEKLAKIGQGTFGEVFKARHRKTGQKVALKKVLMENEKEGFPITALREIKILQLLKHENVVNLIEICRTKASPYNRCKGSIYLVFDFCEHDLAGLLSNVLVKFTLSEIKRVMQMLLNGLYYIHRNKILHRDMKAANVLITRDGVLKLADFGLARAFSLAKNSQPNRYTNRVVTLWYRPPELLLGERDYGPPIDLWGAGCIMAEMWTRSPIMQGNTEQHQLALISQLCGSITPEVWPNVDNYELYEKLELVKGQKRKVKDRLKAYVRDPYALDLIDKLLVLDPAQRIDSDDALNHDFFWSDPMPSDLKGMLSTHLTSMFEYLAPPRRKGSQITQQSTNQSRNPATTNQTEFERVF

Row | Structure (SMILES) | IC50 (CDK9/cyclin T1) | also measured
1 | CCCP(=O)(Cc1cccc(Nc2cc(-c3ccc(OC)cc3)ncn2)c1)OCC (stereo not given) | 5410 nM | 
2 | CCOP(=O)(Cc1cccc(Nc2cc(-c3cccc([N+](=O)[O-])c3)ncn2)c1)OCC | 9870 nM | 
3 | CCCP(=O)(Cc1cccc(Nc2cc(-c3cccc(OC)c3OC)ncn2)c1)OCC (stereo not given) | 2390 nM | 
4 | CCOP(=O)(c1ccccc1)c1ccc(Nc2cc(-c3cccc(N)c3)ncn2)cc1 (stereo not given) | 6500 nM | 
5 | CCOP(=O)(CC)Cc1cc(Nc2cc(-c3ccccc3OC)ncn2)ccc1C (stereo not given) | 366 nM | 
6 | CCOP(=O)(CC)Cc1cccc(Nc2cc(-c3ccccc3OCc3ccccc3)ncn2)c1 (stereo not given) | 212 nM | viability at 168 h, 2.5 µM [1]: 94%; viability at 168 h, 1.25 µM [2]: 98%; Host cell viability relative to infected untreated cells [3]: 135%
7 | CCOP(=O)(CC)Cc1cccc(Nc2cc(-c3cccc([N+](=O)[O-])c3)ncn2)c1 (stereo not given) | 6430 nM | 
8 | CCOP(=O)(Cc1cccc(Nc2cc(-c3cccc(N)c3)ncn2)c1)c1ccccc1 (stereo not given) | 1020 nM | 
9 | CCCP(=O)(Cc1cccc(Nc2cc(-c3cccc(OC)c3)ncn2)c1)OCC (stereo not given) | 6940 nM | 
10 | CCCP(=O)(Cc1cccc(Nc2cc(-c3ccccc3Oc3ccccc3)ncn2)c1)OCC (stereo not given) | 601 nM | 
11 | CCOP(=O)(c1ccccc1)c1ccc(Nc2cc(-c3cccc([N+](=O)[O-])c3)ncn2)cc1 (stereo not given) | > 10000 nM | 
12 | CCCP(=O)(Cc1cccc(Nc2cc(-c3cccc(N)c3)ncn2)c1)OCC (stereo not given) | 682 nM | 
13 | O=[N+]([O-])c1cccc(-c2cc(Nc3ccc(CP(=O)(O)O)cc3)ncn2)c1 | 2100 nM | 
14 | CCOP(=O)(Cc1ccc(Nc2cc(-c3cccc(N)c3)ncn2)cc1)OCC | 3110 nM | inhibition [4]: 14%; inhibition [5]: 30%
15 | CCOP(=O)(Cc1cccc(Nc2cc(-c3cccc([N+](=O)[O-])c3)ncn2)c1)c1ccccc1 (stereo not given) | > 10000 nM | 
16 | CCCP(=O)(OCC)c1ccc(Nc2cc(-c3cccc([N+](=O)[O-])c3)ncn2)cc1 (stereo not given) | > 10000 nM | 
17 | CCOP(=O)(CC)Cc1ccc(Nc2cc(-c3ccccc3OC)ncn2)cc1 (stereo not given) | 743 nM | 
18 | CCCP(=O)(Cc1ccc(Nc2cc(-c3cccc(N)c3)ncn2)cc1)OCC (stereo not given) | 7470 nM | 
19 | CCCP(=O)(Cc1cccc(Nc2cc(-c3cccc([N+](=O)[O-])c3)ncn2)c1)OCC (stereo not given) | 8060 nM | 
20 | CCCP(=O)(Cc1cccc(Nc2cc(-c3ccccc3CC)ncn2)c1)OCC (stereo not given) | > 10000 nM | 
21 | CCOP(=O)(CC)c1cccc(Nc2cc(-c3ccccc3OC)ncn2)c1 (stereo not given) | 842 nM | 
22 | CCOP(=O)(Oc1cccc(Nc2cc(-c3ccccc3OC)ncn2)c1)c1ccccc1 (stereo not given) | 3100 nM | 

Row | Structure (SMILES) | IC50 (CDK9/cyclin T1) | also measured
23 | CN1CC[C@H](c2c(O)cc(O)c3c(=O)cc(-c4ccccc4Cl)oc23)[C@H](O)C1 |  | inhibition [4]: 99%; inhibition [5]: 84%
24 | CCOP(=O)(c1ccccc1)c1ccc(Nc2cc(-c3ccccc3OC)ncn2)cc1 (stereo not given) | 523 nM | 
25 | CCOP(=O)(CC)c1cccc(Nc2cc(-c3cccc(N)c3)ncn2)c1 (stereo not given) | 9800 nM | 
26 | CCOP(=O)(OCC)C(O)c1ccc(Nc2cc(-c3cccc([N+](=O)[O-])c3)ncn2)cc1 (stereo not given) | 4580 nM | 
27 | CCOP(=O)(OCC)c1cccc(Nc2cc(-c3ccccc3OC)ncn2)c1 | 1040 nM | 
28 | CCP(=O)(O)Cc1cccc(Nc2cc(-c3ccccc3OCc3ccccc3)ncn2)c1 | 163 nM | viability at 168 h, 2.5 µM [1]: 104%; viability at 168 h, 1.25 µM [2]: 110%; Host cell viability relative to infected untreated cells [3]: 124%
29 | CCCP(=O)(OCC)c1ccc(Nc2cc(-c3cccc(N)c3)ncn2)cc1 (stereo not given) | > 10000 nM | 
30 | CCOP(=O)(OCC)C(O)c1cccc(Nc2cc(-c3cccc(N)c3)ncn2)c1 (stereo not given) | 1400 nM | 
31 | Nc1cccc(-c2cc(Nc3ccc(P(=O)(O)O)cc3)ncn2)c1 | 3320 nM | inhibition [4]: 98%; inhibition [5]: 67%
32 | CCOP(=O)(Oc1cccc(Nc2cc(-c3cccc([N+](=O)[O-])c3)ncn2)c1)c1ccccc1 (stereo not given) | > 10000 nM | 
33 | Nc1cccc(-c2cc(Nc3ccc(CP(=O)(O)O)cc3)ncn2)c1 | 1130 nM | 
34 | CCOP(=O)(OCC)C(O)c1cccc(Nc2cc(-c3cccc([N+](=O)[O-])c3)ncn2)c1 (stereo not given) | > 10000 nM | 
35 | CCOP(=O)(OCC)c1ccc(Nc2cc(-c3ccccc3OC)ncn2)cc1 | 1020 nM | inhibition [4]: 69%; inhibition [5]: 22%
36 | CCOP(=O)(CC)c1ccc(Nc2cc(-c3ccccc3OC)ncn2)cc1 (stereo not given) | 418 nM | 
37 | CCOP(=O)(Cc1cccc(Nc2cc(-c3ccccc3OC)ncn2)c1)c1ccccc1 (stereo not given) | 517 nM | 
38 | CCOP(=O)(Oc1ccc(Nc2cc(-c3ccccc3OC)ncn2)cc1)c1ccccc1 (stereo not given) | 2840 nM | 
39 | O=[N+]([O-])c1cccc(-c2cc(Nc3cccc(P(=O)(O)O)c3)ncn2)c1 | 4100 nM | 
40 | CCCP(=O)(Cc1cccc(Nc2cc(-c3ccccc3OC(C)C)ncn2)c1)OCC (stereo not given) | 210 nM | 
41 | CCOP(=O)(Cc1cccc(Nc2cc(-c3ccccc3OC)ncn2)c1)OCC | 333 nM | viability at 168 h, 2.5 µM [1]: 100%; viability at 168 h, 1.25 µM [2]: 91%
42 | CCOP(=O)(Cc1cccc(Nc2cc(-c3cccc(N)c3)ncn2)c1)OCC | 332 nM | Host cell viability relative to infected untreated cells [3]: 96%
43 | CCOP(=O)(CC)Cc1cc(Nc2cc(-c3cccc([N+](=O)[O-])c3)ncn2)ccc1C (stereo not given) | 7020 nM | 
44 | CCCP(=O)(Cc1cccc(Nc2cc(-c3cccc(OCc4ccccc4)c3)ncn2)c1)OCC (stereo not given) | > 10000 nM | 

Row | Structure (SMILES) | IC50 (CDK9/cyclin T1) | also measured
45 | CCCP(=O)(Cc1ccc(Nc2cc(-c3ccccc3OC)ncn2)cc1)OCC (stereo not given) | 652 nM | 
46 | CCOP(=O)(CC)c1ccc(Nc2cc(-c3cccc(N)c3)ncn2)cc1 (stereo not given) | > 10000 nM | 
47 | CCOP(=O)(Oc1cccc(Nc2cc(-c3cccc(N)c3)ncn2)c1)c1ccccc1 (stereo not given) | 5330 nM | 
48 | CCOP(=O)(Cc1ccc(Nc2cc(-c3cccc([N+](=O)[O-])c3)ncn2)cc1)OCC | > 10000 nM | 
49 | CCOP(=O)(Oc1cc(Nc2cc(-c3ccccc3OC)ncn2)ccc1C)c1ccccc1 (stereo not given) | 4140 nM | inhibition [4]: 8%; inhibition [5]: 19%
50 | CCOP(=O)(OCC)c1cccc(Nc2cc(-c3cccc([N+](=O)[O-])c3)ncn2)c1 | > 10000 nM | 
51 | CCCP(=O)(Cc1ccc(Nc2cc(-c3cccc([N+](=O)[O-])c3)ncn2)cc1)OCC (stereo not given) | 5530 nM | 
52 | CCCP(=O)(Cc1cccc(Nc2cc(-c3ccccc3OCc3ccccc3)ncn2)c1)OCC (stereo not given) | 143 nM | viability at 168 h, 2.5 µM [1]: 93%; viability at 168 h, 1.25 µM [2]: 86%; Host cell viability relative to infected untreated cells [3]: 148%
53 | CCOP(=O)(Cc1cc(Nc2cc(-c3ccccc3OC)ncn2)ccc1C)OCC | 5220 nM | 
54 | CCOP(=O)(CC)Cc1ccc(Nc2cc(-c3cccc([N+](=O)[O-])c3)ncn2)cc1 (stereo not given) | 7770 nM | 
55 | CCOP(=O)(CC)c1ccc(Nc2cc(-c3cccc([N+](=O)[O-])c3)ncn2)cc1 (stereo not given) | > 10000 nM | 
56 | CCOP(=O)(OCC)c1ccc(Nc2cc(-c3cccc([N+](=O)[O-])c3)ncn2)cc1 | > 10000 nM | 
57 | CCOP(=O)(CC)Cc1cc(Nc2cc(-c3cccc(N)c3)ncn2)ccc1C (stereo not given) | 346 nM | 
58 | CCOP(=O)(OCC)C(O)c1ccc(Nc2cc(-c3ccccc3OC)ncn2)cc1 (stereo not given) | 510 nM | inhibition [4]: 94%; inhibition [5]: 68%
59 | CCOP(=O)(Nc1cc(Nc2cc(-c3ccccc3OC)ncn2)ccc1C)c1ccccc1 (stereo not given) | 5240 nM | inhibition [4]: 19%; inhibition [5]: 18%
60 | CCOP(=O)(OCC)c1ccc(Nc2cc(-c3cccc(N)c3)ncn2)cc1 | > 10000 nM | inhibition [4]: 18%; inhibition [5]: 35%
61 | CCCP(=O)(OCC)c1ccc(Nc2cc(-c3ccccc3OC)ncn2)cc1 (stereo not given) | 1150 nM | 
62 | CCCP(=O)(Cc1cccc(Nc2cc(-c3ccc(F)cc3OC)ncn2)c1)OCC (stereo not given) | 186 nM | 
63 | CCOP(=O)(CC)Cc1ccc(Nc2cc(-c3cccc(N)c3)ncn2)cc1 (stereo not given) | 7530 nM | 
64 | CCOP(=O)(CC)c1cccc(Nc2cc(-c3cccc([N+](=O)[O-])c3)ncn2)c1 (stereo not given) | > 10000 nM | 
65 | COc1ccccc1-c1cc(Nc2ccc(P(=O)(O)O)cc2)ncn1 | 580 nM | 
66 | CCOP(=O)(Cc1ccc(Nc2cc(-c3ccccc3OC)ncn2)cc1)OCC | 490 nM | inhibition [4]: 77%; inhibition [5]: 51%
